Assays:
[1] = test system: Mus musculus; assay: Induction of serum thyroxine level in Swiss mouse measured per 100 ml at 1 mg, iv after 1 hr by radioimmunoassay (reference value: 4.20 +/- 0.25 to 6.06 +/- 0.36 ug); format: functional
[2] = test system: Mus musculus; assay: Induction of serum thyroxine level in Swiss mouse measured per 100 ml at 1 mg, iv after 2 hrs by radioimmunoassay (reference value: 4.20 +/- 0.25 to 6.06 +/- 0.36 ug); format: functional
[3] = test system: Mus musculus; assay: Induction of radioiodine secretion from 14 days iodine-poor diet fed mouse thyroid assessed as blood [125I] level at 30 mg/kg, iv after 2 hrs pretreated with 10 ug L-thyroxine and [125-I] relative to control by McKenzie Bioassay; format: functional, Thyroid gland
Procedure, shortened: (§1)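 Weanling female mice (14–16 g) fed an iodine-poor diet for 14 days, then given 10 μg L-thyroxine sc and 6–8 μCi 125I ip, with L-thyroxine (1 mg/l) in drinking water for 3 days. On day 4, cyclic nucleotides were given into the tail vein as sodium salts in aqueous solution, pH 7.4. Orbital-sinus blood was sampled at 0 and 2 h and γ-counted. Result is cpm(2 h)/cpm(0 h) × 100; mean of about six animals per dose.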

[4] = test system: Mus musculus; assay: Induction of radioiodine secretion from 14 days iodine-poor diet fed mouse thyroid assessed as blood [125I] level at 15 mg/kg, iv after 2 hrs pretreated with 10 ug L-thyroxine and [125-I] relative to control by McKenzie Bioassay; format: functional, Thyroid gland; procedure, shortened: as §1
[5] = test system: Mus musculus; assay: Induction of radioiodine secretion from 14 days iodine-poor diet fed mouse thyroid assessed as blood [125I] level at 6 mg/kg, iv after 2 hrs pretreated with 10 ug L-thyroxine and [125-I] relative to control by McKenzie Bioassay; format: functional, Thyroid gland; procedure, shortened: as §1
[6] = Toxicity in iv dosed mouse; format: organism-based; conditions: in vivo
Procedure, shortened: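 Female mice (14–16 g, post-weaning) kept 14 days on an iodine-poor diet. They were then given 10 μg L-thyroxine sc and 6–8 μCi 125I ip, followed by L-thyroxine 1 mg/l in drinking water for 3 days. On day 4, cyclic nucleotides were injected into the tail vein as sodium salts in aqueous solution, pH 7.4, at 6–60 mg/kg. Deaths were recorded per dose group of about six animals.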

[7] = test system: Mus musculus; assay: Induction of radioiodine secretion from 14 days iodine-poor diet fed mouse thyroid assessed as blood [125I] level at 60 mg/kg, iv after 2 hrs pretreated with 10 ug L-thyroxine and [125-I] relative to control by McKenzie Bioassay; format: functional, Thyroid gland
[8] = Stability of the compound assessed as hydrolysis in presence of phosphodiesterase; format: ADME
[9] = test system: Mus musculus; assay: Induction of radioiodine secretion from 14 days iodine-poor diet fed mouse thyroid assessed as blood [125I] level at 45 mg/kg, iv after 2 hrs pretreated with 10 ug L-thyroxine and [125-I] relative to control by McKenzie Bioassay; format: functional, Thyroid gland; procedure, shortened: as §1

SMILES	serum T4 [1]	serum T4 [2]	Activity [3]	Activity [4]	Activity [5]	LD50 [6]	Activity [7]	Stability [8]	Activity [9]
CSc1nc2c(N)ncnc2n1[C@@H]1O[C@H](COP(=O)(O)O)[C@@H](O)[C@H]1O	4.44 µg/dL	4.78 µg/dL	112%						
[N-]=[N+]=Nc1nc2c(N)ncnc2n1[C@@H]1O[C@@H]2COP(=O)([O-])O[C@H]2[C@H]1O.[Na+]	6.19 µg/dL		633%	594%	227%				
CCCC(=O)Nc1ncnc2c1nc(O)n2[C@@H]1O[C@@H]2COP(=O)([O-])O[C@H]2[C@H]1OC(=O)CCC.[Na+]	5.58 µg/dL		500%	184%		> 200 mg/kg	582%		
CCCC(=O)Nc1ncnc2c1nc(N)n2[C@@H]1O[C@@H]2COP(=O)([O-])O[C@H]2[C@H]1OC(=O)CCC.[Na+]			146%			> 200 mg/kg	164%		
CSc1nc2c(N)ncnc2n1[C@@H]1O[C@@H]2COP(=O)([O-])O[C@H]2[C@H]1O.[Na+]	6.32 µg/dL	6.47 µg/dL	804%	645%	492%				
Nc1ncnc2c1nc(O)n2[C@@H]1O[C@@H]2COP(=O)([O-])O[C@H]2[C@H]1O.[Na+]				114%					
CCCC(=O)Nc1ncnc2c1nc(S)n2[C@@H]1O[C@@H]2COP(=O)([O-])O[C@H]2[C@H]1OC(=O)CCC.[Na+]	4.3 µg/dL		177%	154%		> 200 mg/kg	238%		
Nc1ncnc2c1nc(Br)n2[C@@H]1O[C@@H]2COP(=O)([O-])O[C@H]2[C@H]1O.[Na+]			331%	284%	248%		488%		
CCCC(=O)Nc1ncnc2c1nc(SCc1ccccc1)n2[C@@H]1O[C@@H]2COP(=O)([O-])O[C@H]2[C@H]1OC(=O)CCC.[Na+]			141%	170%	116%		123%		
CCCC(=O)Nc1ncnc2c1nc(S)n2[C@@H]1O[C@@H]2COP(=O)([O-])O[C@H]2[C@H]1O.[Na+]			342%	139%		> 200 mg/kg	630%		
CCCC(=O)Nc1ncnc2c1ncn2[C@@H]1O[C@@H]2COP(=O)([O-])O[C@H]2[C@H]1OC(=O)CCC.[Na+]	5.15 µg/dL		136%			> 200 mg/kg	245%	Stable	
CCCC(=O)Nc1ncnc2c1nc(SC)n2[C@@H]1O[C@@H]2COP(=O)([O-])O[C@H]2[C@H]1OC(=O)CCC.[Na+]			125%	150%		> 200 mg/kg	174%		
Nc1ncnc2c1nc(N)n2[C@@H]1O[C@@H]2COP(=O)([O-])O[C@H]2[C@H]1O.[Na+]	6.84 µg/dL		607%	663%	226%				818%
CCCC(=O)O[C@@H]1[C@@H]2OP(=O)([O-])OC[C@H]2O[C@H]1n1c(SC)nc2c(N)ncnc21.[Na+]			156%			> 200 mg/kg			110%
CCCC(=O)O[C@@H]1[C@@H]2OP(=O)([O-])OC[C@H]2O[C@H]1n1c(S)nc2c(N)ncnc21.[Na+]			153%	155%		> 200 mg/kg	190%		
CCCC(=O)Nc1ncnc2c1nc(SCc1ccccc1)n2[C@@H]1O[C@@H]2COP(=O)([O-])O[C@H]2[C@H]1O.[Na+]			122%	146%		> 200 mg/kg	197%		
Nc1ncnc2c1nc(SCc1ccccc1)n2[C@@H]1O[C@@H]2COP(=O)([O-])O[C@H]2[C@H]1O.[Na+]			195%	183%	135%				
Nc1ncnc2c1nc(S)n2[C@@H]1O[C@@H]2COP(=O)([O-])O[C@H]2[C@H]1O.[Na+]					136%				
CCCC(=O)Nc1ncnc2c1nc(SC)n2[C@@H]1O[C@@H]2COP(=O)([O-])O[C@H]2[C@H]1O.[Na+]			204%	121%		> 200 mg/kg	533%		
[Cl-].[Na+] [SODIUM CHLORIDE]	6 µg/dL	5.83 µg/dL							

Source: ChEMBL document CHEMBL3272186, “Synthesis of new cyclic nucleotides and their differential stimulatory effects on thyroid function in mice” (J Med Chem, 1976)
